According to ChEMBL document CHEMBL1132646, “Synthesis and evaluation of new sulfur-containing L-arginine-derived inhibitors of nitric oxide synthase” (J Med Chem, 1999):

Tests used:
Nitric oxide synthase 3 = target: T1, Nitric oxide synthase 3 (Homo sapiens, UniProt P29474); experiment: Inhibitory concentration against mammalian endothelial nitric oxide synthase (eNOS)
T1 sequence (P29474 whole entry): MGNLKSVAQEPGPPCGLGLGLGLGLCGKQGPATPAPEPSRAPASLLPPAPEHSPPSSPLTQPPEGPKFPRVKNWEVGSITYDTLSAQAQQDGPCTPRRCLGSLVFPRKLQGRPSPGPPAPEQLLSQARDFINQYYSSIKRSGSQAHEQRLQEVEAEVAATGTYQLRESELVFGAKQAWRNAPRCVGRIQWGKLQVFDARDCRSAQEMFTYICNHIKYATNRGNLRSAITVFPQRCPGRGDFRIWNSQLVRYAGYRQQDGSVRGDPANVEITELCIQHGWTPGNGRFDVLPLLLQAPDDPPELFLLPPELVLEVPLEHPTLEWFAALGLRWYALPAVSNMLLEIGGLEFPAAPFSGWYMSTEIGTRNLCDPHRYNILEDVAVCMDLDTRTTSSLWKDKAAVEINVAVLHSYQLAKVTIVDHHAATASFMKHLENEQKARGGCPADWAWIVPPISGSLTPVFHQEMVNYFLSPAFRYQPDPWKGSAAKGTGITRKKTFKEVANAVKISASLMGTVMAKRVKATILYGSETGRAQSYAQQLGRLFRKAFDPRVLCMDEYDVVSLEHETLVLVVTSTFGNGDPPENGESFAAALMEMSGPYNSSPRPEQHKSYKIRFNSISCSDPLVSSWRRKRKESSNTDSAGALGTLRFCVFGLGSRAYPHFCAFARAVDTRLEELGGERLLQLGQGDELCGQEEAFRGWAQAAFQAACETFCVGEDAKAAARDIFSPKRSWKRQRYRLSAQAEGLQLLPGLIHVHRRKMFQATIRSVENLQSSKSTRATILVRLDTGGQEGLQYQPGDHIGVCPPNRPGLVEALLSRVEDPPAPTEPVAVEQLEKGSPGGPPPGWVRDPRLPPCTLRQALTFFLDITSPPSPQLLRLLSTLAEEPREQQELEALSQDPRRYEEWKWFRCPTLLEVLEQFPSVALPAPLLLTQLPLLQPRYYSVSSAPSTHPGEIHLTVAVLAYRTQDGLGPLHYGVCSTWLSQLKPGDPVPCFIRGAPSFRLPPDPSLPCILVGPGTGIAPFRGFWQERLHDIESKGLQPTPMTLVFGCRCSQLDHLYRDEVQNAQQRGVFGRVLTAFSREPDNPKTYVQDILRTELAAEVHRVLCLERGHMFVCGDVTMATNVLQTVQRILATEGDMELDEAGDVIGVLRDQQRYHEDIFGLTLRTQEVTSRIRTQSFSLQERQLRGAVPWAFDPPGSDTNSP
Procedure, shortened: (§1)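 Citrulline formation: 20 mM HEPES pH 7.4, 50 μM L-arginine with 0.05 μCi [14C]-L-arginine, 4 μM FAD/FMN/H4B, 1 mM DTT, 1 mg/mL BSA, varied inhibitor; nNOS 12.5 nM, eNOS 25 nM (both plus 1 mM CaCl2, 15 μg/mL calmodulin), iNOS 2.5 nM (mouse, His6-tagged). Initiated with NADPH, 10 min room temperature, stopped pH 5.5 EDTA; [14C]-citrulline separated on Dowex cation exchange, scintillation counted; duplicate.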

[1] = target: T2, Nitric oxide synthase, inducible (Mus musculus, UniProt P29477); experiment: Effective concentration against NADPH oxidase activity of iNOS
T2 sequence (P29477 whole entry): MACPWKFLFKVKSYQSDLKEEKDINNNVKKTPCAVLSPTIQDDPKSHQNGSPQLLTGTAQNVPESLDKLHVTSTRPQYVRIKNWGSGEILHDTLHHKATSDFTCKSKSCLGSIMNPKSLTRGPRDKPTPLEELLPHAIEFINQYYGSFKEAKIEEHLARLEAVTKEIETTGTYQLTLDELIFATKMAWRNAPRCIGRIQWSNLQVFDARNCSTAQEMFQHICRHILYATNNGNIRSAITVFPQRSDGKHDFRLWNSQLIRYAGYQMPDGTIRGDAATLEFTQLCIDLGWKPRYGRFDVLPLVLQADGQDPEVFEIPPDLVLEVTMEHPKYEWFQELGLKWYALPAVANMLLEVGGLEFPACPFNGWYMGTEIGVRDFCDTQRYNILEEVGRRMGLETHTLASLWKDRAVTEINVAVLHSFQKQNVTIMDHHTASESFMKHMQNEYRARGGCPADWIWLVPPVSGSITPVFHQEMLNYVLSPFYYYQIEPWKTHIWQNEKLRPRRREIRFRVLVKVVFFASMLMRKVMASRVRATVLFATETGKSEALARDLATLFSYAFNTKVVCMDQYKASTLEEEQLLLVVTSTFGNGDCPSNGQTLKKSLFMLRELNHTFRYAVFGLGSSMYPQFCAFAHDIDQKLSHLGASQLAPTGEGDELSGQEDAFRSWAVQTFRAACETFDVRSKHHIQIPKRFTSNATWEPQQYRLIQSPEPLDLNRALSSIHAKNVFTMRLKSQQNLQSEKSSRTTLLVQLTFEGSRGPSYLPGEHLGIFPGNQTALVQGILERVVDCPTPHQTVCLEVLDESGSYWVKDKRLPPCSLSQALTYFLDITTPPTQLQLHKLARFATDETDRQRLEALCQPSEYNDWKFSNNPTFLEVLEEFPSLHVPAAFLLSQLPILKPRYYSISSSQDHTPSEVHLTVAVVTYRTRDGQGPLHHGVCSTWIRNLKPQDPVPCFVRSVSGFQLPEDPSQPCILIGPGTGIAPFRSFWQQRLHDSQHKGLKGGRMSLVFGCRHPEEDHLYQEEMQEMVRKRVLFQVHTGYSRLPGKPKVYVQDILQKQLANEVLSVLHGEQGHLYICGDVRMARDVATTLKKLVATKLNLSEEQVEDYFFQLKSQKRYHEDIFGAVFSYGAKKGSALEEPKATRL
Procedure, shortened: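 Mouse His6-tagged iNOS (E. coli BL21-DE3 expressed, Ni-NTA purified), 0.5 μM, in 40 mM HEPES pH 7.4 with 0.3 mM DTT, 4 μM each FAD/FMN/H4B, 10 units/mL catalase and SOD, varied analogue concentrations; started with 0.1 mM NADPH. NADPH oxidation rate followed as absorbance drop at 340 nm, 37 °C, triplicate; EC50 for decreased oxidase activity.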

[2] = target: T2, Nitric oxide synthase, inducible; experiment: Inhibitory concentration against mouse inducible nitric oxide synthase (iNOS); procedure, shortened: as §1
Nitric oxide synthase 1 = Nitric oxide synthase 1 (Homo sapiens, UniProt P29475); experiment: Inhibitory concentration against mammalian Neuronal nitric oxide synthase (nNOS); procedure, shortened: as §1
Nitric oxide synthase 1, sequence (P29475 whole entry): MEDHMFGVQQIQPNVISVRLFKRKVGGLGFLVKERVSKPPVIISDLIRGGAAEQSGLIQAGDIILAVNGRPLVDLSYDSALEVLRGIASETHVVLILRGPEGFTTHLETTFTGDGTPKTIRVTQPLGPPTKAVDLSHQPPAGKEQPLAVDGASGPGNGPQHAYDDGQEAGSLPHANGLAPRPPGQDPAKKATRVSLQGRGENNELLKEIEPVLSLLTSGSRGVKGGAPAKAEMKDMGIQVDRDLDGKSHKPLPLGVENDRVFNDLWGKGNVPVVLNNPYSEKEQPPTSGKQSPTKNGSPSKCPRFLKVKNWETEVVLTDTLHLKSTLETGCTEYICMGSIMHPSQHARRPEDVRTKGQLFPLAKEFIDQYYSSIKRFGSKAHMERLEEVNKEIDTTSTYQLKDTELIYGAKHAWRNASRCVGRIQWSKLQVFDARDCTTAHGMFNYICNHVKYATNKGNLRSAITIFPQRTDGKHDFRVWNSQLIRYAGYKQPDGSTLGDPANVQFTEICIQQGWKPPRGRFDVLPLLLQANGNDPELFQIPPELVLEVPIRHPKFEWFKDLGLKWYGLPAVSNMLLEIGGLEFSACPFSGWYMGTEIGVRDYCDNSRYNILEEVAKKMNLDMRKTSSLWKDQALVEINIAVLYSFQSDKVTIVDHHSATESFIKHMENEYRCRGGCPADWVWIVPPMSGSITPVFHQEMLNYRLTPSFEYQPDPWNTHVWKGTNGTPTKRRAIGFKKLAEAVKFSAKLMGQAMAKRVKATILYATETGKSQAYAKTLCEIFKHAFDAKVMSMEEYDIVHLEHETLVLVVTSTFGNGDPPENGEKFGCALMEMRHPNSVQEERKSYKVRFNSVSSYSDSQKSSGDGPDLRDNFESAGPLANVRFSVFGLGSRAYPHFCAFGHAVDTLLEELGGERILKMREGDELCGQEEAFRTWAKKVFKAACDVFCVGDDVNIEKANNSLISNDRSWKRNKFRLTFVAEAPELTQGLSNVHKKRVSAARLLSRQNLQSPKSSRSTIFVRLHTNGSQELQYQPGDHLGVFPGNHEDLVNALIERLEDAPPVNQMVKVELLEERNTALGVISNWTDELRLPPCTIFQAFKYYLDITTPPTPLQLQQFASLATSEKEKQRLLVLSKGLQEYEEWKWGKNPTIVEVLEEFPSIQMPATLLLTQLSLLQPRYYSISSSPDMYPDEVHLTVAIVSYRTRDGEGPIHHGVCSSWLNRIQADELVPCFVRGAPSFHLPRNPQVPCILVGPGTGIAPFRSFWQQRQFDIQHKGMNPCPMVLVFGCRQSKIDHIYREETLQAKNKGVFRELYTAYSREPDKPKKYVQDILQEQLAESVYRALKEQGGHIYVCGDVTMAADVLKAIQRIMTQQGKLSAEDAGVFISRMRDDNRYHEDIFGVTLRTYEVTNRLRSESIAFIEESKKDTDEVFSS

| SMILES | IC50 (Nitric oxide synthase 3) [µM] | EC50 [1] [µM] | IC50 [2] [µM] | Ki [2] [µM] | IC50 (Nitric oxide synthase 1) [µM] |
| --- | --- | --- | --- | --- | --- |
| CS/C(=N/O)NCCC[C@H](N)C(=O)O | 19.7 | 6.6 | 13 | 7 | 6.7 |
| NNC(=S)NCCC[C@H](N)C(=O)O | 3060 | 190 | 3710 | 202 | 1620 |
| CS/C(=N/N)NCCC[C@H](N)C(=O)O | 752 | 180 | 320 | 58 | 327 |
